Source: ChEMBL document CHEMBL3102799, “Glutathione-analogous peptidyl phosphorus esters as mechanism-based inhibitors of γ-glutamyl transpeptidase for probing cysteinyl-glycine binding site” (Bioorg Med Chem, 2014)
Activity calls are given as the source filed them. The rule behind the calls is not given here.

Experiments:
[1] = target: Glutathione hydrolase 1 proenzyme (Homo sapiens) (UniProt P19440); assay: Inhibition of hydrolytic activity of human GGT using 7-(N-gamma-glutamylamino)-4-methylcoumarin as substrate assessed as release of AMC at 1 mM after 10 mins by fluorescence assay
Sequence of Glutathione hydrolase 1 proenzyme (Homo sapiens) (P19440 1-380 limits assumed): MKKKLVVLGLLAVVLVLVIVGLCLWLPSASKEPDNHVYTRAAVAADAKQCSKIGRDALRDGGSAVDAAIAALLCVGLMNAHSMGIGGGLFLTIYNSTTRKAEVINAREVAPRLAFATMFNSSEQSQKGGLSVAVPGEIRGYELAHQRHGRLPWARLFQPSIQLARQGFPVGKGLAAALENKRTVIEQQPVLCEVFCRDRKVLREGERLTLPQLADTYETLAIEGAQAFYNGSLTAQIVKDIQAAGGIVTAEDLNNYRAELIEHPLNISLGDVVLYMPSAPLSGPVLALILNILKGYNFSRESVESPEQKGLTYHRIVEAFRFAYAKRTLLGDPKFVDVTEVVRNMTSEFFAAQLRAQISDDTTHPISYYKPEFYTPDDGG
Sequence of Glutathione hydrolase 1 proenzyme (Homo sapiens) (P19440 381-569 limits assumed): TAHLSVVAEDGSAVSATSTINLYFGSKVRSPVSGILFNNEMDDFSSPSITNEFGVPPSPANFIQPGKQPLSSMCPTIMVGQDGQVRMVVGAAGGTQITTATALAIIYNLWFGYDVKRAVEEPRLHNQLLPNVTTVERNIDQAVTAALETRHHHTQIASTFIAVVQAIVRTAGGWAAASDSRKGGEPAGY
Procedure, shortened: (§1)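 Human GGT (HC-GTP, BSA-stabilised, used unpurified). Enzyme added to preincubated inhibitor plus 4.0 μM γ-Glu-AMC (final; Km 12.6 μM) in 100 mM sodium succinate pH 5.5, 25°C, no acceptor. AMC fluorescence (ex 350/em 440 nm) read continuously 10 min against AMC calibration; first-order fit of progress curves gives kobs; kon derived as kobs = kon[I]/(1+[S]/Km).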

Escherichia coli [2] = assay: Inhibition of hydrolytic activity of Escherichia coli GGT using 7-(N-gamma-glutamylamino)-4-methylcoumarin as substrate assessed as release of AMC after 10 mins by fluorescence assay
[3] = target: Glutathione hydrolase 1 proenzyme (Homo sapiens) (UniProt P19440); assay: Inhibition of hydrolytic activity of human GGT using 7-(N-gamma-glutamylamino)-4-methylcoumarin as substrate assessed as release of AMC after 10 mins by fluorescence assay; procedure, shortened: as §1
Escherichia coli [4] = assay: Inhibition of hydrolytic activity of Escherichia coli GGT using 7-(N-gamma-glutamylamino)-4-methylcoumarin as substrate assessed as release of AMC at 1 mM after 10 mins by fluorescence assay
Procedure, shortened: (§2)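 E. coli enzyme purified from periplasmic fraction of recombinant E. coli K-12 (SH642). Time-dependent inactivation, pseudo-first-order: enzyme added to preincubated inhibitor plus 0.2 μM γ-Glu-AMC (final; equals Km) in 100 mM sodium succinate pH 5.5, 25°C, no acceptor substrate. AMC release (ex 350/em 440 nm) followed continuously 10 min; progress curves fit first-order for kobs; kon from kobs = kon[I]/(1+[S]/Km).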

Escherichia coli [5] = assay: Inhibition of hydrolytic activity of Escherichia coli GGT using 7-(N-gamma-glutamylamino)-4-methylcoumarin as substrate assessed as release of AMC at 1 mM by fluorescence assay; conditions: TDE = time-dependent effect; procedure, shortened: as §2
Escherichia coli [6] = assay: Binding affinity to Cys-Gly binding site of Escherichia coli GGT by ion-spray mass spectroscopy analysis
[7] = target: Glutathione hydrolase 1 proenzyme (Homo sapiens) (UniProt P19440); assay: Ratio of acivicin to compound for hydrolytic activity of human GGT
[8] = target: Glutathione hydrolase 1 proenzyme (Homo sapiens) (UniProt P19440); assay: Irreversible inhibition of hydrolytic activity of human GGT using 7-(N-gamma-glutamylamino)-4-methylcoumarin as substrate assessed as release of AMC at 1 mM after 10 mins by fluorescence assay; procedure, shortened: as §1
[9] = target: Glutathione hydrolase 1 proenzyme (Homo sapiens) (UniProt P19440); assay: Inhibition of hydrolytic activity of human GGT using 7-(N-gamma-glutamylamino)-4-methylcoumarin as substrate assessed as release of AMC by fluorescence assay; conditions: TDE = time-dependent effect; procedure, shortened: as §1
Escherichia coli [10] = assay: Inhibition of hydrolytic activity of Escherichia coli GGT using 7-(N-gamma-glutamylamino)-4-methylcoumarin as substrate assessed as release of AMC at 1.5 mM after 10 mins by fluorescence assay; procedure, shortened: as §2

SMILES | inhibition [1] | K (Escherichia coli [2]) [M⁻¹ s⁻¹] | K [3] [M⁻¹ s⁻¹] | inhibition (Escherichia coli [5]) | other results
CCCC[C@H](O[P@](=O)(CCC(N)C(=O)O)Oc1ccccc1)C(=O)NCC(=O)O (stereo partly drawn) | inactive | 1.7 |  |  | 
N[C@H](C(=O)O)[C@@H]1CC(Cl)=NO1 |  | 4200 | 0.4 |  | 
CCC(OP(=O)(CCC(N)C(=O)O)Oc1ccccc1)C(=O)NCC(=O)O (mixture of isomers) |  | 80 | 75 |  | 
CCCC[C@@H](O[P@@](=O)(CCC(N)C(=O)O)Oc1ccccc1)C(=O)NCC(=O)O (mixture of isomers) | inactive |  |  |  | inhibition (Escherichia coli [4]): inactive
CCCC[C@@H](O[P@](=O)(CCC(N)C(=O)O)Oc1ccccc1)C(=O)NCC(=O)O (mixture of isomers) | inactive | 1.3 |  |  | 
CCCC[C@H](O[P@@](=O)(CCC(N)C(=O)O)Oc1ccccc1)C(=O)NCC(=O)O (mixture of isomers) |  | 50.7 | 63.2 | tde | 
CCCC[C@H](O[P@@](=O)(CCC(N)C(=O)O)Oc1ccccc1)C(=O)OC (mixture of isomers) | inactive | 8.83 |  | tde | 
CC[C@H](O[P@@](=O)(CCC(N)C(=O)O)Oc1ccccc1)C(=O)NCC(=O)O (mixture of isomers) |  | 109 | 145 | tde | Activity (Escherichia coli [6]): Active; Ratio [7]: > 360; inhibition [8]: Active
CC[C@H](O[P@](=O)(CCC(N)C(=O)O)OC)C(=O)NCC(=O)O (mixture of isomers) | inactive |  |  |  | inhibition (Escherichia coli [4]): inactive
NC(CCP(=O)(OCC(=O)NCC(=O)O)Oc1ccccc1)C(=O)O (mixture of isomers) |  | 80.6 | 44.5 |  | 
NC(CC[P@@](=O)(Oc1ccccc1)O[C@@H](CCl)C(=O)NCC(=O)O)C(=O)O (mixture of isomers) |  | 188 | 40.3 | tde | 
NC(CC[P@@](=O)(Oc1ccccc1)O[C@@H](CI)C(=O)NCC(=O)O)C(=O)O (mixture of isomers) |  | 98.4 | 43.6 | tde | 
NC(CC[P@@](=O)(Oc1ccccc1)O[C@@H](Cc1ccccc1)C(=O)NCC(=O)O)C(=O)O (mixture of isomers) |  | 389 | 4.44 | tde | 
N[C@@H](CCP(=O)(CCC(=O)NCC(=O)O)Oc1ccccc1)C(=O)O (mixture of isomers) |  |  | 1.35 |  | inhibition [9]: tde; inhibition (Escherichia coli [10]): inactive
